Experimental findings from ChEMBL document CHEMBL4177577, “Lipophilic methylene violet analogues as modulators of mitochondrial function and dysfunction” (Bioorg Med Chem, 2017) are described below.

Structures are written as SMILES. Active and inactive are the calls of the source. No cut-off for these calls is given here.

Data set [1] deals with Friedreich's ataxia lymphocyte. Briefly: Cytoprotection against rotenone-induced cytotoxicity in human Friedreich's ataxia lymphocytes assessed as increase in cell viability at 0.25 and 2.5 uM pre-incubated for 12 hrs in glucose-free media followed by rotenone challenge for 24 hrs by Live/Dead cell viability assay. It counts as functional, cell-based. In a few lines:
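FRDA lymphocytes (5×10^5 cells/mL) in glucose-free medium with 25 mM galactose were pretreated with compounds at 37 °C, then exposed to 50 nM rotenone for 24 h. Cells were stained with 0.1 μM calcein AM and 0.2 μM EthD-1 for 15 min at 37 °C and run on flow cytometry (10,000 events). Live cells are given as % of control; two independent runs in duplicate.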

Data set [2] can be described thus: Induction of mitochondrial membrane potential preservation in human Friedreich's ataxia lymphocytes assessed as JC1 dye monomer level at 5 uM pre-incubated for 16 hrs by JC1 staining based assay (reference value: 10.1%).
A short description of data set [3]: Cytotoxicity in human Friedreich's ataxia lymphocytes assessed as reduction in cell viability at 2.5 uM incubated for 24 hrs by Live/Dead cell viability assay. It counts as cell-based. Particulars: friedreich's ataxia lymphocyte. The procedure, abridged:
(§1)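 FRDA lymphocytes (5×10^5 cells/mL) were kept in glucose-free medium (25 mM galactose) with compound at 37 °C and 5% CO₂ for 24 or 48 h. Cells were washed, stained with 0.1 μM calcein AM (live) and 0.2 μM EthD-1 (dead) for 15 min at 37 °C and analysed by flow cytometry (10,000 events). Duplicates were run in two independent runs.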

The nature of data set [4]: Cytotoxicity in human Friedreich's ataxia lymphocytes assessed as reduction in cell viability at 2.5 uM incubated for 48 hrs by Live/Dead cell viability assay. Particulars: friedreich's ataxia lymphocyte. It counts as cell-based. In a few lines:
as §1

In data set [5] the test system is Friedreich's ataxia fibroblast (Homo sapiens). Nature of the data set: Cytoprotection against buthionine sulfoximine-induced cytotoxicity in human Friedreich's ataxia fibroblasts assessed as increase in cell viability at 25 to 1000 nM pre-incubated before buthionine sulfoximine challenge for 48 hrs by Live/Dead cell viability assay.
Data set [6] can be described thus: Induction of mitochondrial membrane potential preservation in human Friedreich's ataxia lymphocytes assessed as JC1 dye aggregates level at 5 uM pre-incubated for 16 hrs by JC1 staining based assay (reference value: 69.8%).
For data set [7], the system named is Friedreich's ataxia lymphocyte. Nature of the data set: Effect on ATP level in human Friedreich's ataxia lymphocytes at 100 to 5000 nM incubated for 24 hrs by luminescence based assay. It counts as functional, cell-based. In a few lines: (§2)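 Lymphocytes (2×10^5 cells/mL) were treated with compound at final 0.1, 0.5 or 5 μM (DMSO <0.5%) in glucose-free medium (25 mM galactose) for 24 h at 37 °C. Total intracellular ATP was read by a bioluminescence kit and given as % of untreated control. Data are the mean of at least three independent experiments.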

In data set [8] the test system is Friedreich's ataxia lymphocyte. Briefly: Inhibition of ROS generation in human Friedreich's ataxia lymphocytes at 250 and 2500 nM incubated for 16 hrs by DCFH-DA staining based FACS method. It counts as functional, cell-based. The procedure, abridged:
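FRDA lymphocytes (GM15850; 5×10^5 cells/mL) were pretreated with compound for 16 h at 37 °C, then exposed to 5 mM diethyl maleate for 80 min to deplete glutathione. Cells were loaded with 10 μM DCFH-DA in PBS with 20 mM glucose for 25 min at 37 °C and DCF was read by flow cytometry (10,000 events). Median fluorescence is given as % of the DEM-treated control; duplicates in two runs.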

In data set [9] the test system is Friedreich's ataxia lymphocyte. Nature of the data set: Effect on ATP level in human Friedreich's ataxia lymphocytes at 100 nM incubated for 24 hrs by luminescence based assay. It counts as functional, cell-based. The procedure, abridged:
as §2

The species named for data set [10] is Bos taurus. Nature of the data set: Effect on NADH-ubiquinone oxidoreductase in bovine heart submitochondrial particles assessed as induction of electron flow from complex-1 by measuring NADH oxidation at 5 uM in presence of 50 nM rotenone using NADH and coenzyme Q1 by spectrophotomery. The procedure, abridged: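 Submitochondrial particles (30 μg/mL) were preincubated 5 min at 30 °C with compound in 50 mM phosphate buffer, pH 7.4, with 0.25 M sucrose, 1 mM MgCl₂, 2 μM antimycin A and 2 mM KCN. The reaction was started with 75 μM NADH plus 15 μM coenzyme Q₁, and NADH loss was followed at 340 nm. Values are the mean of two independent experiments in duplicate.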

Data set [11] is described as follows: Reduction in ATP level in human Friedreich's ataxia lymphocytes at 5 uM incubated for 24 hrs by luminescence based assay. It counts as ADME, cell-based. The following applies: friedreich's ataxia lymphocyte. In a few lines:
as §2

In data set [12] the test system is Friedreich's ataxia lymphocyte. Nature of the data set: Increase in ATP level in human Friedreich's ataxia lymphocytes at 0.5 uM incubated for 24 hrs by luminescence based assay. It counts as functional, cell-based. In a few lines:
as §2

Data set [13] concerns Friedreich's ataxia lymphocyte. Briefly: Increase in ATP level in human Friedreich's ataxia lymphocytes at 0.1 uM incubated for 24 hrs by luminescence based assay. It counts as functional, cell-based. In a few lines:
as §2

With `CCCCCCCCCCCCCCCN(CCCCCCCCCCCCCCC)c1ccc2nc3ccc(=O)cc-3sc2c1`, in [1], the outcome was Active. Further, the Activity in [2] is 11.7%; in data set [3], “Non-Toxic”; in data set [4], “Non-Toxic”; in data set [5], “Dose-dependent effect”; in [6], 88.2%. Further, the outcome in [7] was inactive. Further, the “ROS generation inhibition (qualitative)” value in [8] was “Active”.
For `CCCCCCCCCCN(CCCCCCCCCC)c1ccc2nc3ccc(=O)cc-3sc2c1`, in data set [1], the outcome was Active. Further, the Activity was 14.3% in data set [2]; “Non-Toxic” in data set [3]; “Non-Toxic” in data set [4]; “Dose-dependent effect” in [5]; 85.7% in [6]. Besides, the outcome in data set [7] was inactive. The “ROS generation inhibition (qualitative)” value in data set [8] is “Active”.
In the case of `CN(C)c1ccc2nc3ccc(N(C)C)cc3[s+]c2c1.[Cl-]` [METHYLENE BLUE ANHYDROUS], the Activity in [2] is given as 58.1%; in data set [3], “Toxic”; in data set [4], “Toxic”; in data set [6], 41.7%.
On to `CN(C)c1ccc(C(=C2C=CC(=[N+](C)C)C=C2)c2ccc(N(C)C)cc2)cc1.[Cl-]` [GENTIAN VIOLET], for which, in [9], the outcome was inactive. In addition, the result in data set [1] and in [10] was Active. The Activity in data set [2] turned out to be 27.3%; in [6], 72.6%. In [8], the “ROS generation inhibition (qualitative)” value is “Active”.
Consider `CCCCN(CCCC)c1ccc2nc3ccc(=O)cc-3sc2c1`, for which the outcome in data set [9] was inactive. The result in data set [1] was Active. Moreover, the Activity is 25.6% in [2], “Toxic” in data set [4], “Dose-dependent effect” in [5] and 74.2% in [6]. Besides, the “ROS generation inhibition (qualitative)” value in data set [8] was “Active”.
For the molecule `CCCCCCCCCCCCCCCN(C)c1ccc2nc3ccc(=O)cc-3sc2c1`, the result in data set [1], in [12] and in data set [13] was Active. Besides, the Activity is 14.7% in data set [2]; “Non-Toxic” in [3]; “Non-Toxic” in data set [4]; “Dose-dependent effect” in data set [5]; “Toxic” in data set [11]; 85.2% in data set [6]. Besides, the “ROS generation inhibition (qualitative)” value in data set [8] was “Dose-dependent effect”.
Turning to `CN(C)c1ccc2nc3ccc(=[N+](C)C)cc-3sc2c1`, the result in data set [9] was inactive. In addition, the result in [1] and in [10] was Active.
In the case of `CCCCCCCCCCCCCCCN(CCCC)c1ccc2nc3ccc(=O)cc-3sc2c1`, the result in data set [1], in [10], in [12] and in data set [13] was Active. For the same molecule, the Activity in data set [2] is 10.6%; in data set [3], “Non-Toxic”; in data set [4], “Non-Toxic”; in data set [5], “Dose-dependent effect”; in [11] it was “Toxic”; in data set [6] it was 89.3%. The “ROS generation inhibition (qualitative)” value in data set [8] was “Dose-dependent effect”.
